According to ChEMBL document CHEMBL3351594, “Cytotoxic dimeric epipolythiodiketopiperazines from the ascomycetous fungus Preussia typharum” (J Nat Prod, 2014):
Active and inactive are the calls of the source. The rule behind the calls is not given here.

Key:
[1] = Cytotoxicity against human UACC257 cells by SRB method; type: functional
Summary of the method: (§1)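 NCI-60 in vitro screen panel of human tumor lines; GI50 (molar concentration giving 50% growth inhibition) and TGI (total growth inhibition) taken from dose–response data.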

[2] = Cytotoxicity against human NCI-ADR-RES cells by SRB method; type: functional
Summary of the method: (§2)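 NCI-60 in vitro drug screening panel. Values are the molar concentrations giving 50% growth inhibition (GI50) and total growth inhibition (TGI).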

SN12C = experiment: Cytotoxicity against human SN12C cells by SRB method; type: functional; summary of the method: as §1
SW-620 = experiment: Cytotoxicity against human SW620 cells by SRB method; type: functional; summary of the method: as §1
BT-549 = experiment: Cytotoxicity against human BT549 cells by SRB method; type: functional; summary of the method: as §2
HCC 2998 = experiment: Cytotoxicity against human HCC2998 cells by SRB method; type: functional; summary of the method: as §2
HeLa [3] = experiment: Inhibition of Histone-lysine N-methyltransferase Su(var)3-9 in human HeLa cells assessed as high H3K9me3 expression at 200 nM after 1 to 24 hrs by immunoblotting analysis; type: cell-based
Summary of the method: (§3)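 HeLa cells treated with vehicle or 200 nM for 1–24 h; log-phase cells lysed with protease inhibitors, equal protein by SDS-PAGE, PVDF transfer, probed for H3K9me3 and actin, ECL detection.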

HT-29 = experiment: Cytotoxicity against human HT-29 cells by SRB method; type: functional; summary of the method: as §2
[4] = Cytotoxicity against human OVCAR4 cells by SRB method; type: functional; summary of the method: as §2
UACC-62 = experiment: Cytotoxicity against human UACC62 cells assessed as reduction of colony formation incubated for 4 hrs followed by compound washout measured after 14 days relative to vehicle-treated control; type: functional, cell-based
Summary of the method: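 Clonogenic test: 600 UACC-62 cells (RPMI1640, 10% FBS, gentamicin) adhered, exposed 4 h to vehicle (DMSO) or compound, washed with DPBS, fresh medium, grown 14 days; fixed, 0.5% crystal violet in 10% methanol, colonies counted; duplicate/triplicate, n = 2–4 experiments; one-way ANOVA with Dunnett's vs vehicle.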

HOP-92 = experiment: Cytotoxicity against human HOP92 cells by SRB method; type: functional; summary of the method: as §2
DU-145 = experiment: Cytotoxicity against human DU145 cells by SRB method; type: functional; summary of the method: as §2
NCI-H226 = experiment: Cytotoxicity against human NCI-H226 cells by SRB method; type: functional; summary of the method: as §2
SF-268 = experiment: Cytotoxicity against human SF268 cells by SRB method; type: functional; summary of the method: as §2
[5] = Cytotoxicity against human OVCAR3 cells by SRB method; type: functional; summary of the method: as §2
IGROV-1 = experiment: Cytotoxicity against human IGROV1 cells by SRB method; type: functional; summary of the method: as §2
M14 = experiment: Cytotoxicity against human M14 cells by SRB method; type: functional; summary of the method: as §2
[6] = Cytotoxicity against human MIAPaCa2 cells after 24 hrs by MTT assay; type: functional, cell-based; conditions: MIA PaCa-2, 24 h
[7] = Toxicity in ip dosed athymic nude mouse xenografted with human UACC62 cells administered every 4 days; type: organism-based, UACC-62; conditions: in vivo
Summary of the method: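 Female athymic nude mice received 2 × 10^6 UACC-62 cells sc into each flank and were randomized at a median tumor volume of 150 mm3 (n = 5/group). Compound was given ip in DMSO–Cremophor (1:1) diluted in 200 μL DPBS (final ≤2.5%). Dose-tolerance testing used 10, 2 and 1.5 mg/kg (every 4 days). Mice were weighed daily for weight loss.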

[8] = Cytotoxicity against human P-gp expressing SKOV3-M6/6 cells by SRB assay; type: functional
Summary of the method: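 SRB assay in SK-OV-3/MDR-1-6/6 cells, a single-cell clone of SKOV-3/MDR1 (P-gp). Percent cell growth follows Boyd et al. GI50 was derived from dose–response curves of percent growth. Results are mean ± SE of n = 3 or 4 independent experiments. Relative resistance is calculated against parental SK-OV-3.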

ACHN = experiment: Cytotoxicity against human ACHN cells by SRB method; type: functional; summary of the method: as §2
[9] = Cytotoxicity against human UO31 cells by SRB method; type: functional; summary of the method: as §1
SF-295 = experiment: Cytotoxicity against human SF295 cells by SRB method; type: functional; summary of the method: as §2
K562 = experiment: Cytotoxicity against human K562 cells by SRB method; type: functional; summary of the method: as §2
SNB-75 = experiment: Cytotoxicity against human SNB75 cells by SRB method; type: functional; summary of the method: as §1
SK-MEL-2 = experiment: Cytotoxicity against human SK-MEL-2 cells by SRB method; type: functional; summary of the method: as §2
U-251 = experiment: Cytotoxicity against human U251 cells by SRB method; type: functional; summary of the method: as §1
COLO 205 = experiment: Cytotoxicity against human COLO205 cells by SRB method; type: functional; summary of the method: as §2
HeLa [10] = experiment: Increase in H3K9 methylation in human HeLa cells assessed as high H3K9me3 expression at 200 nM after 1 to 24 hrs by immunoblotting analysis; type: functional, cell-based; summary of the method: as §3
A498 = experiment: Cytotoxicity against human A498 cells by SRB method; type: functional; summary of the method: as §2
NCI-H23 = experiment: Cytotoxicity against human NCI-H23 cells by SRB method; type: functional; summary of the method: as §2
Mus musculus = experiment: Toxicity in athymic nude mouse xenografted with human UACC62 cells assessed as rapid and persistent weight loss at 2 mg/kg, ip; type: organism-based, UACC-62; design: dose 2 mg/kg, route intraperitoneal; conditions: in vivo
SK-MEL-5 = experiment: Cytotoxicity against human SK-MEL-5 cells by SRB method; type: functional; summary of the method: as §1
[11] = read-out: LC50 (the source's name)

SMILES: CC(C)[C@@]12SS[C@]3(C(=O)N1C)[C@@H](O)[C@]1(C45c6ccccc6N[C@H]4N4C(=O)[C@@]6(CO)SS[C@@]4(C(=O)N6C)[C@H]5O)c4ccccc4N[C@@H]1N3C2=O (stereo not given in full)
- GI50 ([1]; UACC-257): 0.0087 µM
- TGI ([1]; UACC-257): 0.0195 µM
- CC50 ([1]; UACC-257, read-out: LC50 (the source's name)): 0.0437 µM
- GI50 [2]: 0.0339 µM
- TGI [2]: 0.12 µM
- CC50 [2, 11]: 0.355 µM
- GI50 (SN12C): 0.0229 µM
- TGI (SN12C): 0.525 µM
- CC50 (SN12C; [11]): 1.78 µM
- GI50 (SW-620): 0.0083 µM
- TGI (SW-620): 0.0316 µM
- CC50 (SW-620; [11]): 0.129 µM
- GI50 (BT-549): 0.0148 µM
- TGI (BT-549): 0.0661 µM
- CC50 (BT-549; [11]): 0.209 µM
- GI50 (HCC 2998): 0.0537 µM
- TGI (HCC 2998): 0.115 µM
- CC50 (HCC 2998; [11]): 0.245 µM
- inhibition (HeLa [3]): inactive
- GI50 (HT-29): 0.0056 µM
- TGI (HT-29): 0.0135 µM
- CC50 (HT-29; [11]): 0.0324 µM
- GI50 ([4]; OVCAR-4): 0.0059 µM
- TGI ([4]; OVCAR-4): 0.0129 µM
- CC50 ([4]; OVCAR-4, read-out: LC50 (the source's name)): 0.0275 µM
- Activity (UACC-62): Dose-dependent effect
- GI50 (HOP-92): 0.011 µM
- TGI (HOP-92): 0.0288 µM
- CC50 (HOP-92; [11]): 0.112 µM
- GI50 (DU-145): 0.0148 µM
- TGI (DU-145): 0.0537 µM
- CC50 (DU-145; [11]): 0.2 µM
- GI50 (NCI-H226): 0.01 µM
- TGI (NCI-H226): 0.024 µM
- CC50 (NCI-H226; [11]): 0.0724 µM
- GI50 (SF-268): 0.0224 µM
- TGI (SF-268): 0.107 µM
- CC50 (SF-268; [11]): 0.417 µM
- GI50 ([5]; OVCAR-3): 0.0107 µM
- TGI ([5]; OVCAR-3): 0.0263 µM
- CC50 ([5]; OVCAR-3, read-out: LC50 (the source's name)): 0.0851 µM
- GI50 (IGROV-1): 0.0245 µM
- TGI (IGROV-1): 0.1 µM
- CC50 (IGROV-1; [11]): 0.339 µM
- GI50 (M14): 0.0135 µM
- TGI (M14): 0.0537 µM
- CC50 (M14; [11]): 0.182 µM
- IC50 [6]: 0.0066 µM
- MTD at 96 h [7]: 1.5 mg/kg
- GI50 [8]: 0.033 µM
- GI50 (ACHN): 0.0155 µM
- TGI (ACHN): 0.0603 µM
- CC50 (ACHN; [11]): 0.234 µM
- GI50 ([9]; UO-31): 0.0098 µM
- TGI ([9]; UO-31): 0.0263 µM
- CC50 ([9]; UO-31, read-out: LC50 (the source's name)): 0.1 µM
- GI50 (SF-295): 0.0575 µM
- TGI (SF-295): 0.155 µM
- CC50 (SF-295; [11]): 0.417 µM
- GI50 (K562): 0.0148 µM
- TGI (K562): 0.115 µM
- CC50 (K562; [11]): > 50 µM
- GI50 (SNB-75): 0.0135 µM
- TGI (SNB-75): 0.0501 µM
- CC50 (SNB-75; [11]): 0.159 µM
- GI50 (SK-MEL-2): 0.0098 µM
- TGI (SK-MEL-2): 0.0204 µM
- CC50 (SK-MEL-2; [11]): 0.0437 µM
- GI50 (U-251): 0.0178 µM
- TGI (U-251): 0.0617 µM
- CC50 (U-251; [11]): 0.178 µM
- GI50 (COLO 205): 0.0148 µM
- TGI (COLO 205): 0.049 µM
- CC50 (COLO 205; [11]): 0.155 µM
- Activity (HeLa [10]): Active
- GI50 (A498): 0.0098 µM
- TGI (A498): 0.0282 µM
- CC50 (A498; [11]): 0.105 µM
- GI50 (NCI-H23): 0.0162 µM
- TGI (NCI-H23): 0.0562 µM
- CC50 (NCI-H23; [11]): 0.234 µM
- Activity (Mus musculus): Toxic
- GI50 (SK-MEL-5): 0.0148 µM
- TGI (SK-MEL-5): 0.0575 µM
- CC50 (SK-MEL-5; [11]): 0.151 µM
